This is an account of results in ChEMBL document CHEMBL5131498, “Synthesis and biological evaluation of orally active prodrugs and analogs of para-aminosalicylic acid (PAS)” (Eur J Med Chem, 2022).

Converted amounts (≈) assume the structure as drawn.

The nature of data set [1]: AUC in CD-1 mouse at 10 mg/kg, po administered as single dose and measured up to 5 hrs by LC-MS/MS analysis. The class given is ADME, organism-based. Further details: dose 10 mg/kg, time < 5 hrs, route po. The following applies: in vivo. An outline of the steps:
(§1)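 Snapshot PK: single oral gavage at 10 mg/kg in 5% dimethylacetamide:60% PEG 300:35% (5% dextrose in water) solution to female CD-1 mice (n = 2). Tail-vein blood (K2EDTA) at 0.5, 1, 3, 5 h; plasma protein-precipitated in MeCN with internal standard, prodrug and released PAS quantified by LC-MS/MS; AUC by non-compartmental analysis.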

Data set [2] in a line: AUC in CD-1 mouse plasma assessed as para-aminosalicylic acid AUC at 10 mg/kg, po administered as single dose and measured up to 5 hrs by HPLC-MS/MS analysis. The class given is ADME, organism-based. Further details: time < 5 hrs, dose 10 mg/kg, route po. The following applies: in vivo. An outline of the steps:
as §1

Data set [3] in a line: Ratio of compound AUC to para-aminosalicylic acid AUC in CD-1 mouse. The class given is ADME. The following applies: in vivo.
A short description of data set [4]: Metabolic stability in human plasma assessed as parent compound remaining at 1 ug/ml measured after 2 hrs by LC-MS/MS analysis. The format is ADME, cell-free. Particulars: at 1 µg/mL, read-out: Stability. An outline of the steps:
(§2)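 Compound at 1 μg/mL final (from 20 μg/mL DMSO stock; 5% DMSO) incubated in K2EDTA plasma (female CD-1 mouse or human) at 37 °C with shaking. Aliquots quenched in 1:1 MeCN/MeOH with verapamil; parent and released PAS measured by high-resolution LC-MS/MS; percent parent remaining versus initial concentration at 120 min.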

Data set [5] is described as follows: Metabolic stability in CD-1 mouse plasma assessed as parent compound remaining at 1 ug/ml measured after 2 hrs by LC-MS/MS analysis. The class given is ADME, cell-free. Particulars: at 1 µg/mL, read-out: Stability. Put shortly:
as §2

Data set [6] deals with Mycobacterium tuberculosis. The data set is described as follows: Antimycobacterial activity against Mycobacterium tuberculosis H37Rv assessed as inhibition of bacterial growth measured after 10 days by microbroth dilution method. The class given is functional. The following applies: 240 h, time 10 day.
Data set [7] is described as follows: AUC in CD-1 mouse at 25 mg/kg, po administered as single dose and measured up to 24 hrs by LC-MS/MS analysis. The following applies: in vivo. The format is ADME, organism-based. Details: dose 25 mg/kg, time < 24 hrs, route po. Put shortly: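 Female CD-1 mice (n = 3) given a single oral gavage dose of 25 mg/kg as a 0.5% CMC/0.5% Tween 80 suspension. Tail-vein blood was drawn at 0.5, 1, 3, 5, 7 and 24 h into K2EDTA and plasma stored at −80 °C. Only PAS was quantified, by LC-MS/MS after MeCN precipitation.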

A short description of data set [8]: AUC in CD-1 mouse plasma assessed as para-aminosalicylic acid AUC at 25 mg/kg, po administered as single dose and measured up to 24 hrs by LC-MS/MS analysis. The format is ADME, organism-based. Further details: dose 25 mg/kg, time < 24 hrs, route po. The following applies: in vivo.
For data set [9], the system named is Mycobacterium tuberculosis. The data set is described as follows: Antimycobacterial activity against drug susceptible Mycobacterium tuberculosis H37Rv assessed as inhibition of bacterial growth measured after 2 weeks by microbroth dilution method. The class given is functional. The following applies: 336 h. Put shortly: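 Diluted 1000-fold into 96-well plates with 2-fold serial compound dilutions and incubated at 37 °C for 2 weeks. Growth scored by mirror at 1 and 2 weeks. MIC is the lowest concentration completely inhibiting growth; tested in duplicate. DMSO, isoniazid and linezolid served as controls.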

Data set [10] can be described thus: AUC in CD-1 mouse plasma assessed as para-aminosalicylic acid AUC at 25 mg/kg, po administered as single dose and measured up to 5 hrs by LC-MS/MS analysis. The format is ADME, organism-based. Details: dose 25 mg/kg, time < 5 hrs, route po. Particulars: in vivo. An outline of the steps: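 Female CD-1 mice (n = 2) dosed once by oral gavage at 25 mg/kg in 5% dimethylacetamide:60% PEG 300:35% (5% dextrose in water). Lateral tail-vein blood into K2EDTA at 0.5, 1, 3, 5 h; plasma analysed by LC-MS/MS after MeCN precipitation with internal standard; AUC over 5 h by non-compartmental fit.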

For the compound `COC(=O)c1ccc(N)cc1O`, in data set [1], the area under the curve (AUC) at 5 h came out at 1700 ng·h/mL. Further, the AUC in data set [2] turned out to be 53 ng·h/mL. Moreover, the “Ratio AUC” value in [3] is on record as 0.2. For the same compound, the values for the remaining at 2 h, 1 ug/ml in data set [4] and in data set [5] were 94% and 84%, respectively. The MIC90 in data set [6] is 64 µM (≈ 10.7 µg/mL).
In data set [7], `[N-]=[N+]=Nc1ccc(C(=O)O)c(O)c1` came in with an AUC of 900000 ng·h/mL. Besides, in data set [3], the “Ratio AUC” value is listed as 430. Further, the MIC90 in data set [6] was 128 µM (≈ 22.9 µg/mL).
Consider `CC(C)(C)C(=O)OCOC(=O)c1ccc(N)cc1O`, for which the exposure (AUC) in data set [2] is 460 ng·h/mL; in [8] it was 300 ng·h/mL. Besides, the values for the remaining at 2 h, 1 ug/ml in data set [4] and in data set [5] were 15% and 0%, respectively.
`CNc1ccc(C(=O)O)c(O)c1` yielded an AUC in [7] of 130000 ng·h/mL. Moreover, the “Ratio AUC” value in [3] was found to be 59. In [6], the MIC90 is over 128 µM.
In the case of `CCOC(=O)c1cc(F)c(N)cc1O`, in [3], the “Ratio AUC” value is reported as 0.02. Further, the MIC90 in [6] was over 128 µM.
For `CNc1ccc(C(=O)OC)c(O)c1`, in data set [1], the AUC at 5 h came out at 78 ng·h/mL. Moreover, the remaining at 2 h, 1 ug/ml in data set [4] came to 96%; in data set [5], 90%.
The compound `Cl.Nc1cc(O)c(C(=O)O)c(F)c1` had an area under the curve (AUC) in data set [7] of 2400 ng·h/mL. For the same compound, the “Ratio AUC” value in data set [3] is listed as 1.2. Moreover, the MIC90 in data set [6] turned out to be 64 µM.
`CC(C)OC(=O)OC(C)OC(=O)c1ccc(N)cc1O` (centres undefined): the area under the curve (AUC) in [2] worked out at 190 ng·h/mL. The remaining at 2 h, 1 ug/ml in data set [4] was 24%; in [5] it was 0%.
In [7], `Cl.Nc1ccc(C(=O)O)c(O)c1F` displayed an AUC of 4000 ng·h/mL. The “Ratio AUC” value in [3] amounted to 1.9. Also, the MIC90 in data set [6] is 32 µM.
In data set [1], `CC(C)OC(=O)c1ccc(N)cc1O` showed an AUC at 5 h of 230 ng·h/mL. Besides, the “Ratio AUC” value in [3] stood at 0.6. In addition, the remaining at 2 h, 1 ug/ml was found to be 93% in data set [4] and 94% in data set [5]. In addition, in data set [6], the MIC90 was over 128 µM.
For `Nc1cc(O)c(C(=O)O)cc1F`, the MIC90 was determined as 6.3 µM (≈ 1.08 µg/mL) in data set [9] and 8 µM (≈ 1.37 µg/mL) in data set [6]. In data set [7], this compound displayed an AUC of 10000 ng·h/mL. Besides, in data set [3], the “Ratio AUC” value worked out at 4.9.
On to `Cc1oc(=O)oc1COC(=O)c1ccc(N)cc1O`, for which the AUC in data set [10] stood at 250 ng·h/mL. In addition, the remaining at 2 h, 1 ug/ml in data set [4] and in data set [5] was 0% throughout.
As for `CC(OC(=O)c1ccc(N)cc1O)OC(=O)C(C)(C)C` (centres undefined), the AUC in data set [10] came out at 190 ng·h/mL. Moreover, the remaining at 2 h, 1 ug/ml in data set [4] and in [5] was 0% throughout.
For the compound `CC(C)OC(=O)OCOC(=O)c1ccc(N)cc1O`, the AUC in data set [2] amounted to 19 ng·h/mL. Besides, the remaining at 2 h, 1 ug/ml in [4] and in data set [5] was 0% throughout.
In data set [1], `CCOC(=O)c1ccc(N)cc1O` came in with an AUC at 5 h of 44 ng·h/mL. The “Ratio AUC” value in [3] is 0.1. Moreover, the figures for the remaining at 2 h, 1 ug/ml in data set [4] and in [5] were 94% and 92%, respectively. In addition, the MIC90 in data set [6] is 2 µM (≈ 0.362 µg/mL).
With `Nc1ccc(C(=O)O)c(O)c1` [AMINOSALICYLIC ACID], the MIC90 amounted to 0.2 µM (≈ 0.0306 µg/mL) in data set [9] and 0.5 µM (≈ 0.0766 µg/mL) in data set [6]. The results for the area under the curve (AUC) in [2] and in [8] were 380 ng·h/mL and 3400 ng·h/mL, respectively. Also, the “Ratio AUC” value in [3] is 1.
As for `CC(=O)NC[C@H]1CN(c2ccc(N3CCOCC3)c(F)c2)C(=O)O1` [LINEZOLID], in data set [9], the MIC90 amounted to 0.7 µM (≈ 0.236 µg/mL).
